Hits are enriched below; roughly 3.6% of the tested compounds scored in any of these assays.
ATG4B inh – ATG4B (human) cysteine protease inhibition. ATG4B cleavage of LC3-PLA2, NBD-HPC fluorescence, 1 h. inhibition, % at 8.33 µM. AID 504462. Q9Y4P1. 0.51% of 340,000 active; in the data active = inhibition above about 40%
Target sequence (Q9Y4P1 whole entry, looked up): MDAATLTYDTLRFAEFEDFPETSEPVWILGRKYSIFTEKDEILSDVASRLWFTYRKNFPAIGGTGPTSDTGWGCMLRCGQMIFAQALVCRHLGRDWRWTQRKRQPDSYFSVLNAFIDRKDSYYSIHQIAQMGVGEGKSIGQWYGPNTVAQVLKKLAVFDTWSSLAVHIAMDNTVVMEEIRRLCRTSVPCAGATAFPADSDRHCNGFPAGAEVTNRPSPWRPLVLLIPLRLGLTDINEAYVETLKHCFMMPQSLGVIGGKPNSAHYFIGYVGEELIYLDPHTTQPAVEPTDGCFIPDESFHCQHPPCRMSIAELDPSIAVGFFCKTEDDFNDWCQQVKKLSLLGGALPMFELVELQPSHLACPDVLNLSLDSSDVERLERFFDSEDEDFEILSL
NR3A LBD binder – modulates the human NR3A ligand-binding domain; 2.5% of 340,000 active; NR3A LBD differential scanning fluorimetry, Tm shift; 0% = protein alone, 100% = glycine-bound protein; Tm shift relative to glycine control, % at 25 µM; AID 1259313;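 active = melting temperature shift of at least 10% of the positive control shift, at one fixed dose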
SENP1 inh – inhibitors of human SENP1 SUMO protease catalytic domain. Q9P0U3. recombinant SENP1 catalytic domain, CyPet-SUMO1-YPet FRET cleavage. inhibition, % at 10 µM. 0.21% of 360,000 active;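 active = inhibition at least 30% at 10 µM, raw YFP signal under a set limit, fluorescence ratio 0.5 to 1.5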
Target sequence (Q9P0U3 419-644 limits assumed): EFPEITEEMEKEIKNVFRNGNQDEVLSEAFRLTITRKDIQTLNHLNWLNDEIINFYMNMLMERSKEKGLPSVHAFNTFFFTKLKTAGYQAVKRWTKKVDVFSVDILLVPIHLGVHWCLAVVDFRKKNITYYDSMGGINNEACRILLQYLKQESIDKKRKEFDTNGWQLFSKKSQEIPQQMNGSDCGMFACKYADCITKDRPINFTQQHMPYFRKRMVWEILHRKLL
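Material – human SENP1 catalytic domain · Input – SENP1 enzyme, 20 pM final · Compound dosing – single concentration of 10 µM compound, 0.5% DMSO final · Timing – enzyme reaction for 50 min at room temperature, dark · Measured by – FRET fluorescence in CFP and YFP emission channels · Control set – no-enzyme wells low, DMSO-plus-enzyme wells high control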
UCH37 DUB inh – human UCH37 deubiquitinating enzyme inhibition. Q9Y5K5. purified proteasome/UCH37, Ub-AMC cleavage fluorescence. inhibition, % (no concentration beside the values). 0.33% of 330,000 active. AID 588478;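 active = mean inhibition over replicate wells above about 20%, limit read from the data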
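Assay system: Proteasome-bound UCH37. Buffer or medium: pH 7.4 Tris-HCl (50 mM) with ovalbumin, ATP-MgCl2, DTT. Incubation: 30 min preincubation with enzyme, 25 min cleavage at room temperature. Measured by: fluorescence, ex 355 nm, em 460 nm. Read-out basis: percent inhibition. Control set: wells without proteasome as full block, compound-free enzyme plus substrate as uninhibited.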
NadD block – NadD (S. aureus) enzyme inhibition; purified NadD enzyme, colorimetric absorbance read-out; inhibition, % at 20 µM; 0.78% of 360,000 active; AID 602399; in the data active = inhibition above about 26%
Hits are given with their value; - = inactive; . = no result shown.

SMILES	ATG4B inh	NR3A LBD binder	SENP1 inh	UCH37 DUB inh	NadD block
O=C(NCc1ccccc1)c1c[nH]c2ccc(S(=O)(=O)Nc3ccc4c(c3)OCCO4)cc2c1=O	-	12.1	-	-	-
Cc1cc(C)cc(OCC(=O)Nc2ccc(F)cc2)c1	-	-	-	-	-
O=S(=O)(c1ccccc1)N1CCN(Cc2cccc(Cl)c2)CC1	-	-	-	-	-
N#Cc1c(-n2cccc2C=NO)sc2c1CCCC2	.	.	.	-	.
CC1=NNC(=O)C1CC(=O)NN=Cc1sccc1C (stereo not drawn)	.	.	.	-	.
Cc1nc2ccc(NC(=O)c3ccc(S(=O)(=O)N(C)C)cc3)cc2s1	-	10.2	-	-	-
CON=C(c1nonc1N)N1CCN(c2ccc(Cl)cc2[N+](=O)[O-])CC1	.	.	.	-	.
COc1ccc(NC(=O)C(C)Oc2ccc(C(C)=NO)cc2)cc1 (stereo not drawn)	.	.	.	-	.
COc1ccc2cc(C(=O)Nc3ccc(F)cc3)sc(=O)c2c1OC	-	20.9	-	.	-
COc1cc(C=NNC(=O)c2ccncc2)ccc1OC(=O)c1cccc(F)c1	.	.	.	-	.
Nc1ccc(-c2nc3ccc(-c4nc5ccccc5o4)cc3[nH]2)cc1	-	17.8	-	-	-
O=C(N/N=C/c1cccc(O)c1)c1cc(-c2ccccc2)nc2ccccc12	-	14.6	-	.	-
N#Cc1c(Sc2ncc(C(F)(F)F)cc2Cl)nsc1CC=NOCc1c(F)cccc1Cl	.	.	.	-	.
N#Cc1c(C(F)(F)F)cc(-c2ccccc2)nc1SCc1nc(N)nc(N2CCOCC2)n1	-	16	-	-	-
Cc1cc(Cl)ccc1OCCCC(=O)OCC(=O)Nc1cccc(S(N)(=O)=O)c1	-	10.1	-	-	-
CC(/C=C/c1ccc2c(c1)OCO2)=NNC(=O)COc1ccccc1C	.	.	.	-	.
C/C(=N\NC(=O)c1cc(-c2cccc([N+](=O)[O-])c2)n[nH]1)c1ccccc1O	-	26	-	.	-
Cc1nc(N2CCC(C)CC2)c2c(C)c(C(=O)Nc3cccc(C(F)(F)F)c3)sc2n1	-	12	-	-	-
CCCCOC(=O)c1ccc(N=Nc2c(C)c(C#N)c(O)[nH]c2=O)cc1	-	-	-	-	51.6
COCCCn1c(=C(C#N)C(=O)NCCOC)sc(=Cc2ccccc2OC(F)F)c1=O	.	.	.	-	.
O=C(NN=Cc1ccc2c(c1)OCO2)NN=Cc1ccc2c(c1)OCO2	-	26	-	-	-
Cc1cc(C)nc(NN=Cc2cn[nH]c2-c2ccc(F)cc2)n1	.	.	.	-	.
CSc1nc2ccccc2cc1/C=C(\C#N)c1ccc(Cl)c(Cl)c1	-	17	-	-	-
O=C(COc1ccc([N+](=O)[O-])cc1)NN=Cc1ccccn1	.	.	.	-	.
Cc1ccc(/C=C/c2onc(C)c2S(=O)(=O)N2CCC(C(=O)NC(C)(C)C)CC2)cc1	-	-	-	-	-
SMILES	ATG4B inh	NR3A LBD binder	SENP1 inh	UCH37 DUB inh	NadD block
Cc1cc(N)n(-c2ccccn2)n1	-	12	-	-	-
CCOC(=O)c1cnc2ccc(OCC)cc2c1N1CCN(c2ccccc2OC)CC1	-	-	-	-	-
COc1cccc(C(=O)COc2ccc(NC(=O)c3cccs3)cc2)c1	-	-	-	-	-
COc1cccc(-c2csc(N3CCN(C(=O)Nc4ccc(Cl)cc4)CC3)n2)c1	-	15	-	-	-
Cc1ccc(CNC(=O)Cn2c(=O)c3sccc3n(Cc3ccc([N+](=O)[O-])cc3)c2=O)cc1	-	30.6	-	.	-
Clc1ccccc1-c1ccc(C=Nn2cnnc2)o1	.	.	.	-	.
O=C(/C=C/c1ccccc1O)c1ccco1	-	23	-	-	-
O=C1C2C3C=CC(CC3)C2C(=O)N1c1ccc(F)cc1 (stereo not drawn)	-	-	-	-	-
COc1cc(Nc2c3ccccc3nc3ccccc23)cc(OC)c1OC	-	-	-	-	-
CS(=O)(=O)N(Cc1ccc(Cl)cc1)c1ccc(C(=O)N/N=C/c2cc3ccccc3nc2Cl)cc1	-	10.2	-	.	-
O=[N+]([O-])c1ccc(N2CCN(S(=O)(=O)Cc3ccccc3)CC2)cc1N1CCOCC1	-	-	-	-	-
Cc1nc(-c2ccccc2)sc1C(=O)Nc1ccc(S(N)(=O)=O)cc1	-	11.8	-	-	-
CCC(C(=O)N1CCOCC1)n1nc(C)n2c(cc3cc(C)ccc32)c1=O (stereo not drawn)	-	11	-	-	-
CCOC(=O)c1ccc(N2C(=O)c3n[nH]c(C)c3C2c2ccc(OC)cc2)cc1 (stereo not drawn)	-	-	-	-	-
COc1ccc(C(=S)N2CCC(C(N)=O)CC2)cc1Br	-	-	-	-	-
COc1ccc2cc(C(=O)Nc3ccc(O)cc3)sc(=O)c2c1OC	-	30.7	-	.	-
NC(=O)c1ccc(-c2ccc(Br)cc2)o1	-	-	-	-	-
CC(=O)Nc1ccccc1NC(=O)CC(C)=NNC(=O)c1ccncc1	.	.	.	-	.
CNC(=O)OCc1cocc1COC(=O)NC	.	.	-	.	-
CNc1cc(N2CCN(S(=O)(=O)N(C)C)CC2)ccc1[N+](=O)[O-]	-	10.1	-	-	-
O=C(Nc1ccc2ncccc2c1)c1ccccc1Br	-	18	-	-	-
COc1cccc2c1C(=O)c1c(O)c3c(c(O)c1C2=O)CC(O)(C(=O)CO)CC3OC1CC(N(C)C)C(O)C(C)O1 (stereo not drawn)	-	-	-	.	33
COc1ccc(C2(C(=O)NCCc3ccccc3)CCCC2)cc1	-	-	-	-	-
COc1ccccc1/C=C/C=NNC(=O)CCC1C(=O)NN=C1C (stereo not drawn)	.	.	.	-	.
CCCCCCCCC(=O)NN=Cc1ccccn1	.	.	.	-	.
SMILES	ATG4B inh	NR3A LBD binder	SENP1 inh	UCH37 DUB inh	NadD block
COc1ccc(Nc2cc(Nc3cccc(OC)c3)ncn2)cc1	-	27	-	-	-
COc1ccc(COC(=O)NN=C(C)CC(=O)Nc2ccc(Cl)cn2)cc1	.	.	.	-	.
O=C(CSc1ccc(Cl)cc1)Nc1cccc(-c2nnc(-c3ccco3)o2)c1	-	10.7	-	-	-
COc1ccccc1C(=O)NCC(=O)NN=Cc1ccncc1	.	.	.	30	.
O=C(CSc1nc2ccccc2s1)Nc1ccc2c(c1)oc1ccccc12	-	39	-	-	-
O=C(CNc1ccccc1)N/N=C/c1ccc2c(c1)OCCO2	-	16	-	.	-
CC(C)(C)c1ccc(NC(=O)COC(=O)c2ccc([N+](=O)[O-])s2)cc1	-	-	-	-	-
O=C(Nc1cc2c(cc1C(=O)O)OCCCO2)c1ccc(C(F)(F)F)cc1	-	-	-	-	-
Nc1nonc1C(=O)NN=Cc1ccncc1	.	.	.	-	.
NC(N)=NS(=O)(=O)c1ccc(N/C=C\C(=O)c2ccncc2)cc1	-	244	-	-	-
O=c1[nH]c2ccccc2c(=O)n1Cc1ccco1	-	-	-	21	-
CC(NC(=O)c1ccco1)C(=O)N1CCN(C(c2ccccc2)c2ccccc2)CC1 (stereo not drawn)	-	11.1	-	-	-
COc1cc(OC)cc(C(=O)NCC(=O)OCC(=O)c2cc(C)n(Cc3ccco3)c2C)c1	-	18.6	-	-	-

Compound activity deposited in PubChem by several laboratories.
